We go through four molecules from ChEMBL document CHEMBL1155380, “Synthesis and characterization of a novel iNOS/Akt inhibitor Se,Se'-1,4-phenylenebis(1,2-ethanediyl)bisisoselenourea (PBISe)--against colon cancer” (Bioorg Med Chem Lett, 2010).

As a reminder, the IC50 is the concentration that gives 50% inhibition. The term inhibition denotes the change of the read-out against control, counted positive when it falls.

Series [1] concerns Caco-2. The experiment in a line: Antitumor activity against human Caco-2 cells after 72 hrs by MTS assay. In kind it is functional, cell-based. The settings on record: Caco-2, 72 h. An outline of the steps: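 Cells plated at 5×10^3 per well for 24 h, then exposed to PBS vehicle or increasing compound concentrations for 72 h. Viable cells were quantified by MTS and expressed as a percentage of the PBS-treated control. IC50 was fitted from dose-response curves, from at least three independent experiments, and reported with standard error.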
Background: Formazan colour is commonly taken as a measure of viable cells.

The subject of series [2] is Cancer cell lines. The experiment in a line: Inhibition of MAPK in human colon cancer cells assessed as increase in p27 level at 2 to 6 uM by Western blot analysis. In kind it is cell-based. An outline of the steps:
(§1)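 They were cleared at ≥10,000×g for 10 min at 4°C and assayed by BCA; 30 μg per lane went on NuPAGE gels, then PVDF. Probes: phospho-Akt (Ser473), phospho-PRAS40, cleaved PARP and p27, with HRP secondaries and ECL detection.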

Series [3] deals with HT-1080. The experiment in a line: Antitumor activity against human HT1080 cells after 24 hrs by MTS assay. It is filed as functional, cell-based. The settings on record: HT-1080, 24 h. The method in brief:
(§2)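 Cells plated at 5×10^3 per well for 24 h, then treated with PBS vehicle or increasing concentrations (10–100 μM or 1–40 μM). Viable cells measured by MTS as percent of PBS control. IC50 from dose-response curves. Normal FF2441 fibroblasts run alongside. Lines grown in DMEM/10% FBS, except WM115 in Tu2% medium without calcium chloride, with 2% heat-treated FBS.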

Series [4] relates to Cancer cell lines. The series is described as follows: Inhibition of MAPK in human colon cancer cells assessed as increase in cleaved PARP level at 2 to 6 uM by Western blot analysis. It is filed as cell-based. The method in brief: as §1
On the technique in general: In western blotting, separated proteins are transferred to a membrane and probed.

The subject of series [5] is MDA-MB-231. The experiment in a line: Antitumor activity against human MDA-MB-231 cells after 24 hrs by MTS assay. In kind it is functional, cell-based. To be noted: MDA-MB-231, 24 h. An outline of the steps: as §2
Series [6] concerns WM-115. The experiment in a line: Antitumor activity against human WM115 cells after 24 hrs by MTS assay. It is filed as functional, cell-based. The settings on record: WM-115, 24 h. An outline of the steps: as §2
Series [7] has as its system PC-3. The series is described as follows: Antitumor activity against human PC3 cells after 24 hrs by MTS assay. It is filed as functional, cell-based. The settings on record: PC-3, 24 h. An outline of the steps: as §2
For series [8], the system named is Caco-2. The series is described as follows: Selectivity ratio of IC50 for human Caco-2 cells to IC50 for human FF2441 cells. An outline of the steps:
(§3)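 Colon adenocarcinoma lines (Caco-2, HT-29, HCT-116, SW-480) were grown in Advanced DMEM with 10% heat-treated FBS and L-glutamine, or in RPMI-1640 with 10% FBS. They were exposed to PBS vehicle or graded compound (10–100 μM, or 1.6–50 μM) for 72 h, and viability was read by MTS. FF2441 normal fibroblasts were tested by a similar MTS procedure. IC50 was fitted from dose-response curves.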

Series [9] in a line: Selectivity ratio of IC50 for human HCT116 cells to IC50 for human FF2441 cells. In kind it is ADME, cell-based, HCT-116. The settings on record: HCT116 cells and FF2441 cells. The method in brief:
as §3

The test system of series [10] is SW480. The experiment in a line: Ratio of IC50 for human SW480 cells to IC50 for human FF2441 cells. An outline of the steps:
as §3

The test system of series [11] is Cancer cell lines. The experiment in a line: Inhibition of MAPK in human colon cancer cells assessed as decrease in AKT2 level at 2 to 6 uM by Western blot analysis. In kind it is cell-based.
Series [12] has as its system Cancer cell lines. The experiment in a line: Inhibition of MAPK in human colon cancer cells assessed as decrease in pPRAS40 level at 2 to 6 uM by Western blot analysis. In kind it is cell-based. The method in brief:
as §1

In series [13] the test system is Cancer cell lines. The series is described as follows: Inhibition of MAPK in human colon cancer cells assessed as decrease in pAKT level at 2 to 6 uM by Western blot analysis. In kind it is cell-based. The method in brief: as §1
Series [14] concerns A549. The series is described as follows: Antitumor activity against human A549 cells after 24 hrs by MTS assay. The settings on record: A549, 24 h. It is filed as functional, cell-based. An outline of the steps:
as §2

For series [15], the system named is HCT-116. The experiment in a line: Antitumor activity against human HCT116 cells after 72 hrs by MTS assay. It is filed as functional, cell-based. The settings on record: HCT-116, 72 h. The method in brief: (§4)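 Colon adenocarcinoma cells (Advanced DMEM with 2 mM L-glutamine and 10% heat-treated FBS, or RPMI-1640 with 10% FBS) exposed to increasing concentrations (10–100 μM, or 1.6–50 μM) for 72 h. Viable cells quantified by MTS. IC50 from dose-response curves, at least three independent experiments.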

Series [16] relates to OVCAR-3. The experiment in a line: Antitumor activity against human OVCAR-3 cells after 24 hrs by MTS assay. To be noted: OVCAR-3, 24 h. It is filed as functional, cell-based. The method in brief:
as §2

The subject of series [17] is HT-29. The series is described as follows: Selectivity ratio of IC50 for human HT-29 cells to IC50 for human FF2441 cells. The method in brief: as §3
In series [18] the test system is SW480. The series is described as follows: Antitumor activity against human SW480 cells after 72 hrs by MTS assay. In kind it is functional, cell-based. The settings on record: SW480, 72 h. An outline of the steps:
as §4

In series [19] the test system is Cancer cell lines. The experiment in a line: Inhibition of PI3K in human colon cancer cells assessed as increase in p27 level at 2 to 6 uM by Western blot analysis. It is filed as cell-based. The method in brief: (§5)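 Lysates in HEPES pH 7.5/NaCl/EDTA/Triton X-100 buffer with phosphatase and protease inhibitors, cleared at ≥10,000×g for 10 min at 4°C. BCA-quantified, 30 μg per lane. SDS gel, PVDF transfer, probed for PRAS40, phospho-PRAS40, Akt3, phospho-Akt Ser473, p27, cleaved PARP, cyclin D1 and Erk. HRP secondaries, ECL detection.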

Series [20] concerns Cancer cell lines. The series is described as follows: Inhibition of PI3K in human colon cancer cells assessed as increase in cleaved PARP level at 2 to 6 uM by Western blot analysis. In kind it is cell-based. An outline of the steps: as §5
Series [21] deals with Cancer cell lines. The series is described as follows: Inhibition of PI3K in human colon cancer cells assessed as decrease in AKT2 level at 2 to 6 uM by Western blot analysis. It is filed as cell-based.
Series [22] concerns the target Nitric oxide synthase, inducible (Homo sapiens) (UniProt P35228). The experiment in a line: Inhibition of iNOS in human Caco-2 cells assessed as reduction of total nitrite production at 2 uM after 72 hrs by colorimetric assay relative to control. In kind it is cell-based. An outline of the steps:
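Caco-2 cells (1×10^6) in Advanced DMEM/10% heat-treated FBS for 12 h, then conditioned in phenol-red-free DMEM/0.5% FBS. Treated 72 h in the same medium, PBS control. Supernatant cleared at 500×g, incubated 2 h with nitrate reductase and cofactors, then Griess reagents I and II. A540 read against a nitrate standard curve (5–35 μM). One-way ANOVA.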

In series [23] the test system is Cancer cell lines. The series is described as follows: Inhibition of PI3K in human colon cancer cells assessed as decrease in pPRAS40 level at 2 to 6 uM by Western blot analysis. It is filed as cell-based. An outline of the steps:
as §5

Series [24] has as its system HT-29. The experiment in a line: Antitumor activity against human HT-29 cells after 72 hrs by MTS assay. The settings on record: HT-29, 72 h. In kind it is functional, cell-based. An outline of the steps: as §4
Series [25] has as its system Cancer cell lines. The experiment in a line: Inhibition of PI3K in human colon cancer cells assessed as decrease in pAKT level at 2 to 6 uM by Western blot analysis. It is filed as cell-based. The method in brief: as §5

The source made the active and inactive calls. The rule behind the calls is not given here.

Chain of Nitric oxide synthase, inducible (Homo sapiens) (P35228 whole entry): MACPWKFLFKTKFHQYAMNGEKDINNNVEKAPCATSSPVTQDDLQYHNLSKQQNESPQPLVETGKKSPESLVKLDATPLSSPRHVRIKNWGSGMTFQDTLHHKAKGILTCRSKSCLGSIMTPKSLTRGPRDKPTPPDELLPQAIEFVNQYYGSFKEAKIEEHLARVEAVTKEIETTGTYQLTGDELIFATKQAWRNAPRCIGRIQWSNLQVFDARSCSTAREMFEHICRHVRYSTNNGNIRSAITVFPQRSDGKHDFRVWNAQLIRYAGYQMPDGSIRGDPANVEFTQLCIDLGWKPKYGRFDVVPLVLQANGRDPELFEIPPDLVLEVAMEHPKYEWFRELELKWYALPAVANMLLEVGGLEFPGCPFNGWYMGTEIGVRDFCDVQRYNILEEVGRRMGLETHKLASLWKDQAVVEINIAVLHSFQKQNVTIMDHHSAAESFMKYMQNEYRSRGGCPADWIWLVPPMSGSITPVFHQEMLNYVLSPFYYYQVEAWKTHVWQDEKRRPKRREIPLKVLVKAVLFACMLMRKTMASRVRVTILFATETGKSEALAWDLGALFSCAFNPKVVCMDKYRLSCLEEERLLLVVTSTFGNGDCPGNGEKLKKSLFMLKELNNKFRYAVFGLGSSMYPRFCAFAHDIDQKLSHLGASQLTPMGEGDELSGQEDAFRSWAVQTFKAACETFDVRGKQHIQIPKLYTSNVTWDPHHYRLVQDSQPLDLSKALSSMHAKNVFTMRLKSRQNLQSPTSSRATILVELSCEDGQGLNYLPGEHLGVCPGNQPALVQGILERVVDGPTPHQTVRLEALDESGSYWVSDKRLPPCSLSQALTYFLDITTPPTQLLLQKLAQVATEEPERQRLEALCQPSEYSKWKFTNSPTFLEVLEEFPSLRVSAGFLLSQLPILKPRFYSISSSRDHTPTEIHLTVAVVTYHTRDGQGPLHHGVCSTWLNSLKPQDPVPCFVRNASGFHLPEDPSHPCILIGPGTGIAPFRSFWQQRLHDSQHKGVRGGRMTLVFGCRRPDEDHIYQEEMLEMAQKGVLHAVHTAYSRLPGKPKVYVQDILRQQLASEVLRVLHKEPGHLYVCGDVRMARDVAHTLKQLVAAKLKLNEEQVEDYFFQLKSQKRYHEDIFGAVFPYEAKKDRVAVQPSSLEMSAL

Consider `Br.Br.N=C(N)SCCc1ccc(CCSC(=N)N)cc1`, for which the half-inhibitory concentration (IC50) is 59.4 µM in series [1]; above 100 µM in series [3]; above 100 µM in series [5]; above 100 µM in series [6]; above 100 µM in series [7]; above 100 µM in series [14]. Moreover, the 50% inhibitory concentration (IC50) in series [15] and in series [16] was above 100 µM throughout. Moreover, the inhibition entry in series [2], in series [4], in [11], in series [12] and in series [13] was “inactive” throughout. In addition, the Ratio in series [8] and in series [10] was 2 throughout. Further, the selectivity ratio in series [9] was determined as 2.

Regarding `Br.N=C(N)SCCc1ccccc1` [PHENYLETHYLISOTHIOUREAHYDROBROMIDE], the IC50 in [1], in [18] and in series [15] was above 100 µM in each case. For the same molecule, the Ratio in [8], in series [17] and in [10] was 2 throughout. Also, in [9], the selectivity ratio is 2.

Consider `Br.N=C(N)[Se]CCc1ccccc1`, for which the Ratio in series [8], in series [17] and in series [10] was 2 each time. For the same molecule, the selectivity ratio in series [9] stood at 2. Further, the half-maximal inhibitory concentration (IC50) in [18] and in series [15] was above 100 µM in each case.

Consider `Br.N=C(N)[Se]CCc1ccc(CC[Se]C(=N)N)cc1`, for which the inhibition entry in series [19], in series [20], in [21], in series [23] and in [25] was “Active” in each case. Moreover, the half-inhibitory concentration (IC50) stood at 3.22 µM in series [3]; 6.03 µM in series [5]; 9.7 µM in [6]; 6.64 µM in series [7]; 3.84 µM in series [24]; 4.17 µM in series [14]. In series [16], this molecule showed an IC50 of 5.33 µM. The inhibition in series [22] was found to be 25%. In addition, the Ratio in [8], in series [17] and in series [10] was 2 each time. Further, the selectivity ratio in series [9] was 2.
